Measured values: ChEMBL document CHEMBL1136991, “Novel potent BRAF inhibitors: toward 1 nM compounds through optimization of the central phenyl ring” (J Med Chem, 2009)
Activity calls are given as the source filed them. No cut-off for these calls is given here.

Tests used:
[1] = molecular target: T1, Serine/threonine-protein kinase B-raf (Homo sapiens, UniProt P15056, V600E); assay: Inhibition of BRAF V600E mutant
Summary of the method: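 Purified, isolated V600E BRAF enzyme assayed in vitro; potency reported as IC50.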

[2] = molecular target: T1, Serine/threonine-protein kinase B-raf; assay: Inhibition of BRAF V600E mutant-mediated ERK phosphorylation in human WM266.4 cells; format: cell-based
Summary of the method: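 Cellular pathway read-out: ERK phosphorylation (pERK) was measured in WM266.4 melanoma cells and reported as an IC50.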

[3] = Growth inhibition of human WM266.4 cells expressing BRAF V600E mutant after 5 days by SRB assay; format: functional; conditions: WM 266-4, 120 h
Summary of the method: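 WM266.4 human melanoma cells, which are driven by mutant BRAF, were assayed for proliferation by sulforhodamine B (SRB) staining; the value is a GI50.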

[4] = test system: WM1361; assay: Growth inhibition of human WM1361 cells expressing NRAS mutant after 5 days by SRB assay; format: functional, cell-based

T1 sequence (P15056 2-766 V600E limits assumed): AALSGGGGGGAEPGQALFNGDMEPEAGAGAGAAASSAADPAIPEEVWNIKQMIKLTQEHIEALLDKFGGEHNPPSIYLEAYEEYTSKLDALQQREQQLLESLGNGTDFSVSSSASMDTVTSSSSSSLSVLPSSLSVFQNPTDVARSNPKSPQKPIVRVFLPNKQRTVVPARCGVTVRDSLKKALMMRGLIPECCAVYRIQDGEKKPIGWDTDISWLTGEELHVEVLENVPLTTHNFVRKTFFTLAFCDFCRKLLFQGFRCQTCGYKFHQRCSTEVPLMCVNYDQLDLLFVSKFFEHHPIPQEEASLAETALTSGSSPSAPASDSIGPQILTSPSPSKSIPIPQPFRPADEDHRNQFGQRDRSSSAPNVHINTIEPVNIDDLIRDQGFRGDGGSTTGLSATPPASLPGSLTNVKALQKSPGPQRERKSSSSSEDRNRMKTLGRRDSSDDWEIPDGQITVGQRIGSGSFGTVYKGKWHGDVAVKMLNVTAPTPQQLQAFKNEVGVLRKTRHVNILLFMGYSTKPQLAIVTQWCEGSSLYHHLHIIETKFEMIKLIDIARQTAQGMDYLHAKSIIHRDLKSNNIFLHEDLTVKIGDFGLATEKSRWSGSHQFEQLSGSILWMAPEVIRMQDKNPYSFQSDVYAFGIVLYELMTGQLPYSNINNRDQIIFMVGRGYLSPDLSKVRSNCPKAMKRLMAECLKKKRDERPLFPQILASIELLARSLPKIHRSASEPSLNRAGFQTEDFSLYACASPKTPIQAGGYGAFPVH

Q: Which IC50 [1] does the source give for `O=C(Nc1ccc(Cl)c(C(F)(F)F)c1)Nc1ccc(Oc2ccnc3[nH]c(=O)[nH]c23)c2ccccc12` here?
A: 30 nM

Q: And the IC50 [2]?
A: 559 nM

Q: And the GI50 [3]?
A: 470 nM

Q: With `O=C(Nc1ccc(Oc2ccnc3[nH]c(=O)[nH]c23)cc1F)Nc1cc(C(F)(F)F)ccc1F` as the compound, how does the IC50 [1] read?
A: 7 nM

Q: What about the IC50 [2] of the same compound?
A: 1290 nM

Q: And the GI50 [3]?
A: 1150 nM

Q: For `Cn1c(=O)[nH]c2nccc(Oc3ccc(NC(=O)c4cccc(SC(F)(F)F)c4)c4ccccc34)c21`, which IC50 [1] is on record?
A: 4600 nM

Q: What about the IC50 [2] of the same compound?
A: 18400 nM

Q: And the GI50 [3]?
A: 7600 nM

Q: Which results are given for `Cn1c(=O)[nH]c2nccc(Oc3ccc(NC(=O)c4cccc(OC(F)(F)F)c4)c4ccccc34)c21`?
A: IC50 [1]: 5200 nM; IC50 [2]: 31000 nM; GI50 [3]: 12000 nM

Q: For `CNC(=O)c1cc(Oc2ccc(NC(=O)Nc3ccc(Cl)c(C(F)(F)F)c3)cc2)ccn1`, which Activity [4] is on record?
A: inactive

Q: With `O=C(Nc1ccc(Cl)c(C(F)(F)F)c1)Nc1ccc(Oc2ccnc3[nH]c(=O)[nH]c23)cc1Cl` as the compound, how does the IC50 [1] read?
A: 23 nM

Q: What about the IC50 [2] of the same compound?
A: 1330 nM

Q: And the GI50 [3]?
A: 2000 nM

Q: For `O=C(Nc1ccc(Oc2ccnc3[nH]c(=O)[nH]c23)c(F)c1)Nc1ccc(Cl)c(C(F)(F)F)c1`, which IC50 [1] is on record?
A: 47 nM

Q: What about the IC50 [2] of the same compound?
A: 34000 nM

Q: What does the source list for `Cn1c(=O)[nH]c2nccc(Oc3ccc(NC(=O)Nc4ccc(Cl)c(C(F)(F)F)c4)c4ccccc34)c21`?
A: IC50 [1]: 23 nM; IC50 [2]: 770 nM; GI50 [3]: 1040 nM

Q: Which results are given for `Cc1cc(Oc2ccnc3[nH]c(=O)[nH]c23)ccc1NC(=O)Nc1ccc(Cl)c(C(F)(F)F)c1`?
A: IC50 [1]: 37 nM; IC50 [2]: 4720 nM; GI50 [3]: 5900 nM

Q: For `O=C(Nc1ccc(Oc2ccnc3[nH]c(=O)[nH]c23)cc1)Nc1ccc(Cl)c(C(F)(F)F)c1`, which IC50 [2] is on record?
A: 2390 nM

Q: And the GI50 [3]?
A: 4200 nM

Q: For `Cc1c(NC(=O)Nc2ccc(Cl)c(C(F)(F)F)c2)ccc(Oc2ccnc3[nH]c(=O)[nH]c23)c1C`, which IC50 [1] is on record?
A: 56 nM

Q: What about the IC50 [2] of the same compound?
A: 3900 nM

Q: And the GI50 [3]?
A: 2000 nM

Q: Which IC50 [1] does the source give for `O=C(Nc1ccc(Cl)c(C(F)(F)F)c1)Nc1ccc(Oc2ccnc3[nH]c(=O)[nH]c23)cc1-c1ccccc1` here?
A: 6500 nM

Q: What about the IC50 [2] of the same compound?
A: > 100000 nM

Q: What about the GI50 [3] of the same compound?
A: 5100 nM

Q: Which results are given for `O=C(Cc1cccc(OC(F)(F)F)c1)Nc1ccc(Oc2ccnc3[nH]c(=O)[nH]c23)c2ccccc12`?
A: IC50 [1]: > 10000 nM; IC50 [2]: > 100000 nM; GI50 [3]: 3100 nM

Q: For `O=C(Nc1cccc(C(F)(F)F)c1)Nc1ccc(Oc2ccnc3[nH]c(=O)[nH]c23)c2ccccc12`, which IC50 [1] is on record?
A: 6 nM

Q: What about the IC50 [2] of the same compound?
A: 1910 nM

Q: And the GI50 [3]?
A: 320 nM

Q: For `CN(C)c1cc(Oc2ccnc3[nH]c(=O)[nH]c23)ccc1NC(=O)Nc1ccc(Cl)c(C(F)(F)F)c1`, which IC50 [1] is on record?
A: 10000 nM

Q: What about the IC50 [2] of the same compound?
A: 20700 nM

Q: What about the GI50 [3] of the same compound?
A: 5340 nM

Q: For `CSc1cc(Oc2ccnc3[nH]c(=O)[nH]c23)ccc1NC(=O)Nc1cc(C(F)(F)F)ccc1F`, which IC50 [1] is on record?
A: 12 nM

Q: And the IC50 [2]?
A: 3060 nM

Q: And the GI50 [3]?
A: 2600 nM

Q: Which IC50 [1] does the source give for `COc1cc(Oc2ccnc3[nH]c(=O)[nH]c23)ccc1NC(=O)Nc1ccc(Cl)c(C(F)(F)F)c1` here?
A: 106 nM

Q: What about the IC50 [2] of the same compound?
A: > 100000 nM

Q: For `Cn1c(=O)[nH]c2c(Oc3ccc(NC(=O)Nc4cc(C(F)(F)F)ccc4F)c4ccccc34)ccnc21`, which IC50 [1] is on record?
A: 167 nM

Q: What about the IC50 [2] of the same compound?
A: 2000 nM

Q: And the GI50 [3]?
A: 730 nM

Q: For `Cn1c(=O)[nH]c2nccc(Oc3ccc(NC(=O)Nc4cccc(C(C)(C)C)c4)c4ccccc34)c21`, which IC50 [1] is on record?
A: 37 nM

Q: What about the IC50 [2] of the same compound?
A: 1060 nM

Q: And the GI50 [3]?
A: 1130 nM

Q: Which IC50 [1] does the source give for `O=C(Nc1ccc(F)c(F)c1)Nc1ccc(Oc2ccnc3[nH]c(=O)[nH]c23)c2ccccc12` here?
A: 220 nM

Q: What about the IC50 [2] of the same compound?
A: > 100000 nM

Q: And the GI50 [3]?
A: 5500 nM

Q: Which results are given for `O=C(Nc1cccc(F)c1)Nc1ccc(Oc2ccnc3[nH]c(=O)[nH]c23)c2ccccc12`?
A: IC50 [1]: 37 nM; IC50 [2]: 214 nM; GI50 [3]: 290 nM

Q: With `O=C(Cc1cccc(C(F)(F)F)c1)Nc1ccc(Oc2ccnc3[nH]c(=O)[nH]c23)c2ccccc12` as the compound, how does the IC50 [1] read?
A: > 10000 nM

Q: What about the IC50 [2] of the same compound?
A: > 100000 nM

Q: Which IC50 [1] does the source give for `COc1cc(NC(=O)Nc2cccc(C(F)(F)F)c2)ccc1Oc1ccnc2[nH]c(=O)[nH]c12` here?
A: 16 nM

Q: And the IC50 [2]?
A: 29400 nM

Q: And the GI50 [3]?
A: > 100000 nM

Q: With `Cn1c(=O)[nH]c2nccc(Oc3ccc(NC(=O)Nc4cccc(C(F)(F)F)c4)c4ccccc34)c21` as the compound, how does the IC50 [1] read?
A: 10 nM

Q: And the IC50 [2]?
A: 600 nM

Q: What about the GI50 [3] of the same compound?
A: 810 nM

Q: Which IC50 [1] does the source give for `O=C(Nc1cccc(C(F)(F)F)c1)Nc1ccc(Oc2ccnc3[nH]c(=O)[nH]c23)cc1F` here?
A: 12 nM

Q: What about the IC50 [2] of the same compound?
A: 3450 nM

Q: And the GI50 [3]?
A: 1610 nM

Q: Which results are given for `CSc1cc(Oc2ccnc3[nH]c(=O)[nH]c23)ccc1NC(=O)Nc1ccc(Cl)c(C(F)(F)F)c1`?
A: IC50 [1]: 1 nM; IC50 [2]: 610 nM; GI50 [3]: 470 nM

Q: What does the source list for `Cn1c(=O)[nH]c2nccc(Oc3ccc(NC(=O)Nc4ccc(Cl)c(C(F)(F)F)c4)c(F)c3)c21`?
A: IC50 [1]: 10 nM; IC50 [2]: 21000 nM; GI50 [3]: 100000 nM

Q: Which IC50 [1] does the source give for `O=C(Nc1cc(C(F)(F)F)ccc1N1CCOCC1)Nc1ccc(Oc2ccnc3[nH]c(=O)[nH]c23)c2ccccc12` here?
A: 14 nM

Q: What about the IC50 [2] of the same compound?
A: 346 nM

Q: And the GI50 [3]?
A: 291 nM

Q: With `Cn1c(=O)[nH]c2c(Oc3ccc(NC(=O)Nc4cccc(C(C)(C)C)c4)c4ccccc34)ccnc21` as the compound, how does the IC50 [1] read?
A: 430 nM

Q: What about the IC50 [2] of the same compound?
A: 46000 nM

Q: What about the GI50 [3] of the same compound?
A: > 100000 nM

Q: What does the source list for `CS(=O)(=O)c1cc(Oc2ccnc3[nH]c(=O)[nH]c23)ccc1NC(=O)Nc1ccc(Cl)c(C(F)(F)F)c1`?
A: IC50 [1]: 90 nM; IC50 [2]: 11000 nM; GI50 [3]: 11900 nM

Q: What does the source list for `O=C(Nc1ccc(Cl)c(C(F)(F)F)c1)Nc1ccc(Oc2ccnc3[nH]c(=O)[nH]c23)cc1C(F)(F)F`?
A: IC50 [1]: 22 nM; IC50 [2]: 3580 nM; GI50 [3]: 930 nM

Q: For `Cn1c(=O)[nH]c2c(Oc3ccc(NC(=O)Nc4ccc(Cl)c(C(F)(F)F)c4)c4ccccc34)ccnc21`, which IC50 [1] is on record?
A: 156 nM

Q: What about the IC50 [2] of the same compound?
A: 3140 nM

Q: What about the GI50 [3] of the same compound?
A: 2300 nM

Q: What does the source list for `Cc1cc(NC(=O)Nc2ccc(Cl)c(C(F)(F)F)c2)ccc1Oc1ccnc2[nH]c(=O)[nH]c12`?
A: IC50 [1]: 23 nM; IC50 [2]: 59000 nM; GI50 [3]: 1790 nM

Q: For `COc1cc(NC(=O)Nc2ccc(Cl)c(C(F)(F)F)c2)ccc1Oc1ccnc2[nH]c(=O)[nH]c12`, which IC50 [1] is on record?
A: 25 nM

Q: What about the IC50 [2] of the same compound?
A: 5500 nM

Q: What about the GI50 [3] of the same compound?
A: 6200 nM

Q: What does the source list for `O=C(Nc1cccc(SC(F)(F)F)c1)Nc1ccc(Oc2ccnc3[nH]c(=O)[nH]c23)cc1F`?
A: IC50 [1]: 7 nM; IC50 [2]: 4150 nM; GI50 [3]: 1190 nM

Q: Which IC50 [1] does the source give for `O=C(Nc1ccc(Cl)c(C(F)(F)F)c1)Nc1ccc(Oc2ccnc3[nH]c(=O)[nH]c23)cc1F` here?
A: 8 nM

Q: And the IC50 [2]?
A: 2170 nM

Q: What about the GI50 [3] of the same compound?
A: 1530 nM

Q: Which IC50 [1] does the source give for `Cn1c(=O)[nH]c2nccc(Oc3ccc(NC(=O)Nc4cccc(SC(F)(F)F)c4)c4ccccc34)c21` here?
A: 24 nM

Q: And the IC50 [2]?
A: 1460 nM

Q: What about the GI50 [3] of the same compound?
A: 1200 nM

Q: What does the source list for `Cn1c(=O)[nH]c2nccc(Oc3ccc(NC(=O)Nc4cc(C(F)(F)F)ccc4F)c4ccccc34)c21`?
A: IC50 [1]: 17 nM; IC50 [2]: 810 nM; GI50 [3]: 490 nM
